Assay results: ChEMBL document CHEMBL1152541, “Staurosporine tethered peptide ligands that target cAMP-dependent protein kinase (PKA): optimization and selectivity profiling” (Bioorg Med Chem, 2009)
*1 amine or outer side, *2 acyl side, *3 side chain or, on linkers, in order; H or OH if unused. Where a SMILES comes first, the peptide text is derived from it. Bridges are numbered along the chain shown (N, C = ends). [ ]: non-standard residue; d: D form. The star is where a group is joined. Staurosporine = CO[C@@H]1[C@H](N(C)*)C[C@H]2O[C@]1(C)n1c3ccccc3c3c4c(c5c6ccccc6n2c5c31)C(=O)NC4; Suc = O=C(CCC(=O)[*:2])[*:1]; Dap = NC[C@H](N)C(=O)O; βAla = NCCC(=O)O

How the values were obtained:
[1] = target: Ephrin type-A receptor 2 (Homo sapiens) (UniProt P29317); assay: Binding affinity to human EPHA2 at 500 nM by cell-based competition binding assay relative to control in presence of DTT
Outline: (§1)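 Commercial (Ambit) competitive kinase-binding panel of 90 kinases measured the binding profile. Run under reducing conditions of 7.5 mM DTT. Binding is expressed relative to control.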

[2] = target: Angiopoietin-1 receptor (Homo sapiens) (UniProt Q02763); assay: Binding affinity to human TIE2 at 500 nM by cell-based competition binding assay relative to control in presence of DTT
[3] = target: T1, Testis-specific serine/threonine-protein kinase 1 (Homo sapiens) (UniProt Q9BXA7); assay: Binding affinity to human TSSK1 at 500 nM by cell-based competition binding assay relative to control in presence of DTT
T1 sequence (whole entry): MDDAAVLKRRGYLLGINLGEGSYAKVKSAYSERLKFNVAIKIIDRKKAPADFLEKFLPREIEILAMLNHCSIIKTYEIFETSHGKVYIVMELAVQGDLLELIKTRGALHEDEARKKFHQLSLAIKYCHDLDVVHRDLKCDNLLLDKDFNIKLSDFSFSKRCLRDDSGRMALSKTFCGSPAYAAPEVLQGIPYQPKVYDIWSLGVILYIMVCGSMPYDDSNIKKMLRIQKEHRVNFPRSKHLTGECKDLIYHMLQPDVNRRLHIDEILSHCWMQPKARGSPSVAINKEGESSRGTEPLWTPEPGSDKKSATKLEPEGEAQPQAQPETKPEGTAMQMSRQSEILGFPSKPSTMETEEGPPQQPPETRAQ

[4] = target: Cyclin-dependent kinase 3 (Homo sapiens) (UniProt Q00526); assay: Binding affinity to human CDK3 at 500 nM by cell-based competition binding assay relative to control in presence of DTT
Outline: (§2)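 Kinase binding profiling ran on a commercial (Ambit) competitive binding screen against a panel of 90 kinases. The screen used reducing conditions with 7.5 mM DTT. To withstand the DTT, the bivalent ligand was tested as its amide isostere, with the disulfide replaced. A staurosporine derivative carrying a 3 β-alanine linker was run as the reference compound.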

[5] = target: Cyclin-dependent kinase 9 (Homo sapiens) (UniProt P50750); assay: Binding affinity to human CDK9 at 500 nM by cell-based competition binding assay relative to control in presence of DTT; outline: as §1
[6] = target: Insulin receptor (Homo sapiens) (UniProt P06213); assay: Binding affinity to human INSR at 500 nM by cell-based competition binding assay relative to control in presence of DTT
Outline: (§3)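 Competition binding screen (Ambit) across a panel of 90 kinases, scoring test ligand displacement of each kinase's binding relative to control. The screen ran under reducing conditions with 7.5 mM DTT.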

[7] = target: Insulin-like growth factor 1 receptor (Homo sapiens) (UniProt P08069); assay: Binding affinity to human IGF1R at 200 nM by cell-based competition binding assay relative to control in presence of DTT; outline: as §3
[8] = target: RAC-alpha serine/threonine-protein kinase (Homo sapiens) (UniProt P31749); assay: Binding affinity to human AKT1 at 50 nM by cell-based competition binding assay relative to control in presence of DTT; outline: as §2
[9] = tested on: Serine/threonine-protein kinase B-raf (Homo sapiens), P15056 [V600E]; assay: Binding affinity to human BRAF V600E mutant at 50 nM by cell-based competition binding assay relative to control in presence of DTT; outline: as §2
[10] = target: Cyclin-dependent kinase 7 (Homo sapiens) (UniProt P50613); assay: Binding affinity to human CDK7 at 50 nM by cell-based competition binding assay relative to control in presence of DTT; outline: as §2
[11] = target: MAP kinase-activated protein kinase 2 (Homo sapiens) (UniProt P49137); assay: Binding affinity to human MAPKAPK2 at 50 nM by cell-based competition binding assay relative to control in presence of DTT; outline: as §3
[12] = target: Phosphatidylinositol 4,5-bisphosphate 3-kinase catalytic subunit gamma isoform (Homo sapiens) (UniProt P48736); assay: Binding affinity to human PIK3Cgamma at 50 nM by cell-based competition binding assay relative to control in presence of DTT
[13] = target: T2, NUAK family SNF1-like kinase 2 (Homo sapiens) (UniProt Q9H093); assay: Binding affinity to human SNARK at 50 nM by cell-based competition binding assay relative to control in presence of DTT
T2 sequence (whole entry): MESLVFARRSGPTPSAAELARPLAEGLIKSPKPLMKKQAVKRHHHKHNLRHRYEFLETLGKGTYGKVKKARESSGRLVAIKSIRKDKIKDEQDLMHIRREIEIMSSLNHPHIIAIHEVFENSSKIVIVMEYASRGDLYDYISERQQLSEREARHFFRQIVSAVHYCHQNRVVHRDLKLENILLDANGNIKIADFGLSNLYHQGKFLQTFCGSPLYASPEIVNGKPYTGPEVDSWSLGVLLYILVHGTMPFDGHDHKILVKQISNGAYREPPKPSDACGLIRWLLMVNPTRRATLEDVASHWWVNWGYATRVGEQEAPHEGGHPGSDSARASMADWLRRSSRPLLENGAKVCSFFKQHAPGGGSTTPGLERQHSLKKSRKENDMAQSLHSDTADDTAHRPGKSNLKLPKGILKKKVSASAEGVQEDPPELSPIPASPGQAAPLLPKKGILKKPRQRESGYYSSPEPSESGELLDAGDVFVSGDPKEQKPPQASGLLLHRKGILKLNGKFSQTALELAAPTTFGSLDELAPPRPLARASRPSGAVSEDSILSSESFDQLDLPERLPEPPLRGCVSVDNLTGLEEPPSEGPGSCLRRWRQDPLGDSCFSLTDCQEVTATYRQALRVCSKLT

[14] = target: High affinity nerve growth factor receptor (Homo sapiens) (UniProt P04629); assay: Binding affinity to human TRKA at 50 nM by cell-based competition binding assay relative to control in presence of DTT
[15] = target: Serine/threonine-protein kinase 32C (Homo sapiens) (UniProt Q86UX6); assay: Binding affinity to human YANK3 at 50 nM by cell-based competition binding assay relative to control in presence of DTT

Sequence of Angiopoietin-1 receptor (Homo sapiens) (Q02763 whole entry): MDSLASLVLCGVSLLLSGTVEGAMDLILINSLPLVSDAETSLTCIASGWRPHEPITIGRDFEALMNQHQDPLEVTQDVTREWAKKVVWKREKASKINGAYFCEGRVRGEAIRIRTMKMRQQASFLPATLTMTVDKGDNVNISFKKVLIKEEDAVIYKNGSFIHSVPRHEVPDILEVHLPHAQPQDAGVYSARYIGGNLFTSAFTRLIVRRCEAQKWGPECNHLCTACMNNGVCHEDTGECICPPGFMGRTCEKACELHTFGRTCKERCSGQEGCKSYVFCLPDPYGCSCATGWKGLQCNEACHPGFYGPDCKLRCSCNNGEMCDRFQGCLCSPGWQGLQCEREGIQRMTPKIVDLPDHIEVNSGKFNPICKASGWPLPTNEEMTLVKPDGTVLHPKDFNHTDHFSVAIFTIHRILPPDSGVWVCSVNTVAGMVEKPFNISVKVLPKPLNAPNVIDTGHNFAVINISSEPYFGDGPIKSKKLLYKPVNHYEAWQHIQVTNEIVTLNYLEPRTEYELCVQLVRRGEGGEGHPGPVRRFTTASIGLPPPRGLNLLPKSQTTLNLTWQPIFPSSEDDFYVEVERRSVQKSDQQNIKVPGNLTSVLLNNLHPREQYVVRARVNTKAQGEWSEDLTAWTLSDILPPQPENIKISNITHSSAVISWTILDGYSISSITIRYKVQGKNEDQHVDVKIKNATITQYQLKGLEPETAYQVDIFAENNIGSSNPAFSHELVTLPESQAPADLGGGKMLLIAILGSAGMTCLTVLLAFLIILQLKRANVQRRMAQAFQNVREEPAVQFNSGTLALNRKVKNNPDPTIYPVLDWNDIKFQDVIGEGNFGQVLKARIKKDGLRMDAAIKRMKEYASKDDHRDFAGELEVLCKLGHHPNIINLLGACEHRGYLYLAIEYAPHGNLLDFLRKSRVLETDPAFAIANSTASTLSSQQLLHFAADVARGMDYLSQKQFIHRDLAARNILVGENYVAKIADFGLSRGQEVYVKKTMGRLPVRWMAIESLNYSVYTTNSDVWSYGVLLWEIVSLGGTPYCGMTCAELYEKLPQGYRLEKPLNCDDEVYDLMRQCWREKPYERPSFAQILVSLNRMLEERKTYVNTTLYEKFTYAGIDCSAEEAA
Sequence of Ephrin type-A receptor 2 (Homo sapiens) (P29317 whole entry): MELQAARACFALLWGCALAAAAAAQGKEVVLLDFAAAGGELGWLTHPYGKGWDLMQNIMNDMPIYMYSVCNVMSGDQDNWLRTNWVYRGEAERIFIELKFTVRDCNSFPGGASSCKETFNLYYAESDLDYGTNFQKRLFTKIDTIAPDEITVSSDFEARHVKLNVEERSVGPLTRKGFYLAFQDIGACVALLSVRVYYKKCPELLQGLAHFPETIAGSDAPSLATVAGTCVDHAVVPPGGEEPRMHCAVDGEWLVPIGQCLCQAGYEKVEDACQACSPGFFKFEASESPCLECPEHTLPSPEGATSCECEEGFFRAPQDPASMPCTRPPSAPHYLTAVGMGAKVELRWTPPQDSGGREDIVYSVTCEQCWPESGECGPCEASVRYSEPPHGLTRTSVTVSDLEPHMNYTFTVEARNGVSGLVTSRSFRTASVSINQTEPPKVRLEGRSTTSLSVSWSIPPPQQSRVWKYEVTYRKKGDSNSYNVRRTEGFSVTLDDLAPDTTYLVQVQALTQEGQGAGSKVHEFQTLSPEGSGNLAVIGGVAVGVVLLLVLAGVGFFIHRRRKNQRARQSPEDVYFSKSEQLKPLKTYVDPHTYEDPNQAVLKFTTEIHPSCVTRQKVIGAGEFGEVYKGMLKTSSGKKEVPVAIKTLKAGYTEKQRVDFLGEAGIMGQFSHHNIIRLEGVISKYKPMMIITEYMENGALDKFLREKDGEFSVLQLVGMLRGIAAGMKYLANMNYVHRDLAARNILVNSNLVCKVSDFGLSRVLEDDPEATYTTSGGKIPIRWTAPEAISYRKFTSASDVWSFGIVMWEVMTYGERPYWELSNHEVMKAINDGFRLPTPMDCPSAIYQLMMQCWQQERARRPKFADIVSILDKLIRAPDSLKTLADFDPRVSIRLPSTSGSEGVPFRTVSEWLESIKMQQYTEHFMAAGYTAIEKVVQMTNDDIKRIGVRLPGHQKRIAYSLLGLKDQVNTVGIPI
Sequence of Serine/threonine-protein kinase B-raf (Homo sapiens), P15056 [V600E] (P15056 whole entry V600E): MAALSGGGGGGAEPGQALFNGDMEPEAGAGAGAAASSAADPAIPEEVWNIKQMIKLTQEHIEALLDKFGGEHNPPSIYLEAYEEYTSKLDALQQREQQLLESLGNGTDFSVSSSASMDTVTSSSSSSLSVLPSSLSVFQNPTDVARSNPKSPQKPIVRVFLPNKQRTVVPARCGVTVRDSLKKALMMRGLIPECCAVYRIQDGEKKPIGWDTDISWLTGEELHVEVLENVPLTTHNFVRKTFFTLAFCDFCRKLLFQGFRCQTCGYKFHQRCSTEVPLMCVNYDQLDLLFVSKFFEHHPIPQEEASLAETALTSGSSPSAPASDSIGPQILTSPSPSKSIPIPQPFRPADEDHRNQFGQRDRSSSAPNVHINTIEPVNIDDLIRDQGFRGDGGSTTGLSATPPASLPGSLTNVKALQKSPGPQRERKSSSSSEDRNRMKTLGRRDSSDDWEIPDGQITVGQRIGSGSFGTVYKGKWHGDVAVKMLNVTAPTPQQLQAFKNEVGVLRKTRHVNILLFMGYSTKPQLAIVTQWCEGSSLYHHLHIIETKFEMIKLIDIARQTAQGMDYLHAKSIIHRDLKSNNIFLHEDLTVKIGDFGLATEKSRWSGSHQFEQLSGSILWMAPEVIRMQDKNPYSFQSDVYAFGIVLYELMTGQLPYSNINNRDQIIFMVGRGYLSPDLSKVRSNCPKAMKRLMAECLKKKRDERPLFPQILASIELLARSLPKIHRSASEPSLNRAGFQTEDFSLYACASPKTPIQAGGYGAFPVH
Sequence of Phosphatidylinositol 4,5-bisphosphate 3-kinase catalytic subunit gamma isoform (Homo sapiens) (P48736 whole entry, looked up, canonical isoform): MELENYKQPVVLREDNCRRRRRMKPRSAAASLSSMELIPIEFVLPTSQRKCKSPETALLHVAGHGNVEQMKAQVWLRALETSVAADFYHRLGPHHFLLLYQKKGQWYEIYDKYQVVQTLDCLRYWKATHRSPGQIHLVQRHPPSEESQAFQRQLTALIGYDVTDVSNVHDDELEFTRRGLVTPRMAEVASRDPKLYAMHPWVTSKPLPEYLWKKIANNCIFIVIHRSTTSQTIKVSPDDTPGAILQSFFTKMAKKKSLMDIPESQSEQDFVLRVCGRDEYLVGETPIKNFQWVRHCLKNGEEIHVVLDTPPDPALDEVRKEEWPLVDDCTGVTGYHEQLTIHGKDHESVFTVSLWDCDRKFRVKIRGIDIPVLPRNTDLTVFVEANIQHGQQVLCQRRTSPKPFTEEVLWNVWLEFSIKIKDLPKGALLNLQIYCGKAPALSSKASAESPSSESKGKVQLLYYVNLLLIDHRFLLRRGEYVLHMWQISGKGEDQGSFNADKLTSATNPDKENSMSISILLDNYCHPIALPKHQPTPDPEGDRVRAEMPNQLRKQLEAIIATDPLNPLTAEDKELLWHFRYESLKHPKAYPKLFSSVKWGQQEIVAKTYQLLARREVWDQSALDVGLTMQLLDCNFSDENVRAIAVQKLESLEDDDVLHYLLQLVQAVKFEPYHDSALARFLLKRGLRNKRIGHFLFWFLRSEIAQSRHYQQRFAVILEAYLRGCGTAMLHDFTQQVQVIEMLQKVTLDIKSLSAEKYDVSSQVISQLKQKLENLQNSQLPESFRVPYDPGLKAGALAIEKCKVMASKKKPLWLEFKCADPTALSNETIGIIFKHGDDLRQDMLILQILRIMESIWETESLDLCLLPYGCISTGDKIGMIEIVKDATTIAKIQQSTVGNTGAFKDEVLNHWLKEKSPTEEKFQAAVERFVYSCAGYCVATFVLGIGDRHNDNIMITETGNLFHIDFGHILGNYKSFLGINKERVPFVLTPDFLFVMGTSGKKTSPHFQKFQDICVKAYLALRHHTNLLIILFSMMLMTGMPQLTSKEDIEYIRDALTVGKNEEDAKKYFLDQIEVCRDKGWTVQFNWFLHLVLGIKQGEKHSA
Sequence of High affinity nerve growth factor receptor (Homo sapiens) (P04629 33-796 limits assumed): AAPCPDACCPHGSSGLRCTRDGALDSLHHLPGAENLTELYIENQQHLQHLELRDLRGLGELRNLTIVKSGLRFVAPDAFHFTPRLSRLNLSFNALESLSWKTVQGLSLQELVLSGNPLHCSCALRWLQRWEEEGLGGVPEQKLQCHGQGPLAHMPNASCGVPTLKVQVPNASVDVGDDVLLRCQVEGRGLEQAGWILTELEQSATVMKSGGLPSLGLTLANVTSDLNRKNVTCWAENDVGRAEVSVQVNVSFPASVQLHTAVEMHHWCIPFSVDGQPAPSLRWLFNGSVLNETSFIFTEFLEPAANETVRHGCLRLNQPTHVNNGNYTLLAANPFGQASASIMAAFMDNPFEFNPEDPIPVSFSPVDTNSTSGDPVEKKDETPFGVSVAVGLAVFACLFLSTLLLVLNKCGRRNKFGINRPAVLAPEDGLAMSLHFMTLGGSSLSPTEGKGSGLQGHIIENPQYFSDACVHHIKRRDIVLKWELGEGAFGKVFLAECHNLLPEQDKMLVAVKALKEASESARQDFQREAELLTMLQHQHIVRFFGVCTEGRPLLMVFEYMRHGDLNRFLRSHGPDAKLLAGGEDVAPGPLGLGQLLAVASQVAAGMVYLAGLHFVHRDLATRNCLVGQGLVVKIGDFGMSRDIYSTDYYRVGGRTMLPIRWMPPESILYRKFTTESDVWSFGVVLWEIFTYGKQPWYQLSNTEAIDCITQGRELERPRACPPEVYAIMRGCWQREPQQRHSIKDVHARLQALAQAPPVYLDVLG
Sequence of Cyclin-dependent kinase 9 (Homo sapiens) (P50750 whole entry): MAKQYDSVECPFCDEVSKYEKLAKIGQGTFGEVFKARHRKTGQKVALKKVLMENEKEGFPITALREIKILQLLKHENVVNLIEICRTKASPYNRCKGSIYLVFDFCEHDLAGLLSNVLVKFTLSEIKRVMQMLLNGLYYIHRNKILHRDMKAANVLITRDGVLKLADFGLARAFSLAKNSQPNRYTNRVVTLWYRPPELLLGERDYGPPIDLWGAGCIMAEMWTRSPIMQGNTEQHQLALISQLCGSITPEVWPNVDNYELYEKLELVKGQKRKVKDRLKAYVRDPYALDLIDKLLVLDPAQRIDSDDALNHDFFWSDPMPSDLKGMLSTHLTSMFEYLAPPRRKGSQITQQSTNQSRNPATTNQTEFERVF

SMILES: CO[C@@H]1[C@H](N(C)C(=O)CCC(=O)NCCC(=O)NCCC(=O)NCCC(N)=O)C[C@H]2O[C@]1(C)n1c3ccccc3c3c4c(c5c6ccccc6n2c5c31)C(=O)NC4
- Activity [1]: 80%
- Activity [2]: 38%
- Activity [3]: 2.6%
- Activity [4]: 87%
- Activity [5]: 92%
- Activity [6]: 55%

SMILES: CO[C@@H]1[C@H](N(C)C(=O)CCC(=O)NCCC(=O)NCCC(=O)NCCC(=O)NCCC(=O)NCCC(=O)NCCC(=O)NCCC(=O)N[C@H]2CSSC[C@@H](C(=O)NCC(N)=O)NC(=O)CNC(=O)[C@H](Cc3ccccc3)NC(=O)[C@H](C(C)C)NC(=O)[C@H](CCCNC(=N)N)NC(=O)[C@H](Cc3ccccc3)NC(=O)[C@H](C(C)C)NC2=O)C[C@H]2O[C@]1(C)n1c3ccccc3c3c4c(c5c6ccccc6n2c5c31)C(=O)NC4 ({Staurosporine-Suc-βAla-βAla-βAla-βAla-βAla-βAla-βAla}-CVFRVFGCG-NH2; disulfide 1-8)
- Activity [7]: 100%

SMILES: CO[C@@H]1[C@H](N(C)C(=O)CCC(=O)NCCC(=O)NCCC(=O)NCCC(=O)NCCC(=O)NCCC(=O)NCCC(=O)NCCC(=O)N[C@H]2CNC(=O)C[C@@H](C(N)=O)NC(=O)CNC(=O)[C@H](Cc3ccccc3)NC(=O)[C@H](C(C)C)NC(=O)[C@H](CCCNC(=N)N)NC(=O)[C@H](Cc3ccccc3)NC(=O)[C@H](C(C)C)NC2=O)C[C@H]2O[C@]1(C)n1c3ccccc3c3c4c(c5c6ccccc6n2c5c31)C(=O)NC4 ({Staurosporine-Suc-βAla-βAla-βAla-βAla-βAla-βAla-βAla}-[Dap]VFRVFGD-NH2; lactam 1-8)
- Activity [8]: 100%
- Activity [9]: 84%
- Activity [10]: 98%
- Activity [11]: 100%
- Activity [12]: 91%
- Activity [13]: 1.8%
- Activity [14]: 98%
- Activity [15]: 100%
